Experimental data: ChEMBL document CHEMBL1132620, “Piperazine imidazo[1,5-a]quinoxaline ureas as high-affinity GABAA ligands of dual functionality” (J Med Chem, 1999)

How the values were obtained:
[1] = target: T1, GABA-A receptor; anion channel (Rattus norvegicus) (UniProt O09028+P15431+P18506+P18508+P19969+P20236+P23574+P23576+P28471+P28473+P30191+P62813+P63079+P63138+Q91ZM7+Q9ES14); assay: Shift in [35S]TBPS binding to GABA-A Benzodiazepine receptor of rat brain membrane
[2] = target: GABA-A receptor; anion channel; assay: (§1) Displacement of [3H]flunitrazepam from GABA-A benzodiazepine receptor of rat cortical membranes; format: cell membranes, Membrane
Method in brief: (§2)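 Rat membranes incubated 60 min at 4 °C with [3H]flunitrazepam, 50 µg membrane protein and graded test drug in 200 µL containing NaCl, 10 mM Hepes/Tris pH 7.4 and 1 mM MgCl2; bound ligand separated by rapid filtration on GF/B; mean affinity, SE ≤10% of mean.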

[3] = target: T2, GABA-A receptor; alpha-1/beta-2/gamma-2 (Homo sapiens) (UniProt P14867+P47870+P18507); assay: (§3) In vitro GABA-mediated chloride current in A293 cells expressing GABA-A benzodiazepine receptor alpha-1-beta-2-gamma-2 subunits at 5 uM; format: functional, cell-based; conditions: HEK293
[4] = target: T2, GABA-A receptor; alpha-1/beta-2/gamma-2 (Homo sapiens); assay: as §3; format: functional, cell-based; conditions: HEK293; remark: listed apart in the source
[5] = tested on: Rattus norvegicus; assay: In vivo efficacy evaluated for ability to antagonize metrazole induced clonic convulsions in rat after ip injection; format: functional
[6] = species: Mus musculus; assay: Ability to antagonize the muscle relaxation effect in mice caused by a benzodiazepine full agonist, triazolam.; format: functional
Method in brief: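 Muscle relaxation induced by triazolam; test compound and triazolam given separately, traction scored 30 min after dosing; ED50 for blocking the relaxant effect.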

[7] = tested on: Mus musculus; assay: In vivo efficacy is evaluated by percent control of cerebellar GMP levels in (drug+stress) treated mice/mice under stress; format: functional; parameters: concentration or dose not given beside the values
Method in brief: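 Male CF-1 mice given drug orally in vehicle 122 before electric footshock stress, controls given vehicle (1 mL/100 g); killed 30 min after treatment; cerebellum homogenized in 1% perchloric acid, iced 30 min, boiled 5 min, spun 17000g 20 min; supernatant cGMP by radioimmunoassay, expressed as % of stress control.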

[8] = target: T1, GABA-A receptor; anion channel (Rattus norvegicus); assay: as §1; format: cell membranes; parameters: concentration or dose not given beside the values; conditions: Membrane, concentration not given here; method in brief: as §2

Compound | Shift [1] | Ki [2] [nM] | Change in Cl- current [3] | Change in Cl- current [4] | ED50 [5] [mg/kg] | ED50 [6] [mg/kg] | Control [7] [%] | inhibition [8] [%]
C[C@@H]1CN(C(=O)N2Cc3c(C(=O)OC(C)(C)C)ncn3-c3ccccc32)C[C@H](C)N1C | -0.82 | 6.67 | -0.1 | 0.5 | > 50 |  |  | 
CC(C)(C)OC(=O)c1ncn2c1CN(C(=O)N1CC3CCC(C1)N3)c1cc(Cl)ccc1-2 | 0.2 | 5.45 | 0.2 | 0.73 | > 50 |  |  | 
CN(C)C(=O)N1Cc2c(C(=O)OC(C)(C)C)ncn2-c2ccccc21 | 0.15 | 5.25 | 0.09 |  | > 50 |  |  | 
Cc1cccc2c1N(C(=O)N1C[C@@H](C)N[C@@H](C)C1)Cc1c(C(=O)OC(C)(C)C)ncn1-2 | 0.54 | 250 | 0.22 |  | > 50 |  |  | 
CC(C)(C)OC(=O)c1ncn2c1CN(C(=O)N1CCNCC1)c1cc(Cl)ccc1-2 | -0.02 | 3.99 | 0 | 0.4 | > 50 |  |  | 
Cc1cccc2c1N(C(=O)N1C[C@@H](C)N(C)[C@@H](C)C1)Cc1c(C(=O)OC(C)(C)C)ncn1-2 | 0.48 | 470 | 0.33 |  | > 50 |  |  | 
C[C@@H]1CN(C(=O)N2Cc3c(C(=O)OC(C)(C)C)ncn3-c3cccc(Cl)c32)C[C@H](C)N1 | 0.05 | 28.2 | 0.29 |  | > 50 | > 30 | 95 | 44
C[C@@H]1CN(C(=O)N2Cc3c(C(=O)OC(C)(C)C)ncn3-c3ccc(Cl)cc32)C[C@@H](C)N1 | 0.56 | 5.13 | 0.05 | 0.5 | 1.3 | > 30 |  | 62
C[C@@H]1NCCN(C(=O)N2Cc3c(C(=O)OC(C)(C)C)ncn3-c3ccc(Cl)cc32)[C@H]1C | 0.07 | 4.03 | 0.48 | 0.68 | 17.7 | 35 |  | 55
Cc1ccc2c(c1)N(C(=O)N1CCNCC1)Cc1c(C(=O)OC(C)(C)C)ncn1-2 | 0.3 | 14.7 | 0.4 | 0.55 | 21 | > 30 |  | 
CC1CN(C(=O)N2Cc3c(C(=O)OC(C)(C)C)ncn3-c3ccc(Cl)cc32)CC(C)N1 (stereo not drawn) | 0.41 | 2.35 | 0.8 | 0.6 | 10.5 | 17.3 |  | 63
CC1CN(C)CC(C)N1C(=O)N1Cc2c(C(=O)OC(C)(C)C)ncn2-c2ccc(F)cc21 (stereo not drawn) | 0.63 | 13.3 | 0.75 |  | 8.8 | > 30 | 82 | 68
CN1C2CCC1CN(C(=O)N1Cc3c(C(=O)OC(C)(C)C)ncn3-c3ccc(Cl)cc31)C2 | 0.68 | 9.15 | 2 | 2.1 | 29.7 | > 30 |  | 26
CN1CC2CC1CN2C(=O)N1Cc2c(C(=O)OC(C)(C)C)ncn2-c2ccc(Cl)cc21 (stereo not drawn) | 0.68 | 4.89 | 1 | 1.6 | 7.4 | > 30 |  | 11
CC1CN(C(=O)N2Cc3c(C(=O)OC(C)(C)C)ncn3-c3ccc(Cl)cc32)C(C)CN1.O=C(O)CC(=O)O (stereo not drawn) | 0.41 | 7.8 | -0.05 | 0.3 | 17.6 | > 30 |  | 71
CC(C)(C)OC(=O)c1ncn2c1CN(C(=O)N1CCNCC1)c1ccccc1-2.Cl | 0.04 | 4.11 |  | 0.35 | > 50 |  |  | 
